In brackets after ≈: the same amount, converted by molar mass.

As usually defined, the IC50 is the concentration that inhibits the measured activity by half. A high value points to a need for much substance. A word on the solubility: it is how much of the substance goes into solution per volume. In general, half-life refers to how long it takes for the measured level to halve.

In data set [1] the test system is MCF7. As to the kind of experiment: Cytotoxicity against human MCF7 cells at 25 ng/mL. In kind it is functional.
The test system of the next data set is NCI-H226. As to the kind of experiment: Cytotoxicity against human NCI-H226 cells. Format: functional, cell-based.
Data set [2] can be described thus: Solubility in water. Format: physicochemical.
Data set [3] in a line: Stability in human serum for 4 hrs. As to conditions: read-out: Stability. Format: ADME, cell-free. The gist of the method: (§1)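 Compound incubated in human serum at 4 µg/mL serum and 37 °C. It was then extracted with dichloromethane, and the remaining intact material was quantified by reverse-phase HPLC on a C18 column. Sampling ran up to 96 h, and stability is expressed as percent remaining.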

A short description of data set [4]: Half life in human serum. Format: ADME, cell-free. The gist of the method: as §1
For a further data set, the system named is A498. Briefly: Cytotoxicity against human A498 cells. In kind it is functional, cell-based.
Data set [5] is described as follows: Cytotoxicity against human TW01 cells. Format: functional, cell-based.
The next data set has as its system HCT-116. As to the kind of experiment: Cytotoxicity against human HCT116 cells. Format: functional, cell-based.
Data set [6] concerns MCF7. As to the kind of experiment: Cytotoxicity against human MCF7 cells. In kind it is functional, cell-based. The gist of the method:
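Human MCF-7 breast cancer cells were tested in a panel of eight cancer lines plus RPTEC normal renal epithelial cells, with growth inhibition measured across a concentration range. IC50 is the concentration giving 50% inhibition, taken as the mean of at least three independent experiments with SD under 10%.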

Data set [7] is described as follows: Cytotoxicity against human Hep3B cells. In kind it is functional, cell-based, Hep 3B2.
A further data set has as its system MKN-45. Briefly: Cytotoxicity against human MKN45 cells. In kind it is functional, cell-based.
Data set [8] is described as follows: Cytotoxicity against human MES-SA cells. Format: functional, cell-based.
The test system of data set [9] is RPTEC. Briefly: Cytotoxicity against human RPTEC cells. Format: cell-based.
The subject of data set [10] is RPTEC. Briefly: Selectivity index, IC50 for MCF7 cells to human RPTEC cells. In kind it is functional. The gist of the method:
(§2)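 Selectivity index is the IC50 in the cancer line (MCF-7 or NPC-TW01) divided by the IC50 in normal RPTEC cells. Each IC50 is the mean of at least three independent experiments.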

The test system of data set [11] is RPTEC. Briefly: Selectivity index, IC50 for TW01 cells to human RPTEC cells. Format: functional. The gist of the method:
as §2

Turning to `CC(=O)O[C@H]1C(=O)[C@@]2(C)[C@H]([C@H](OC(=O)c3ccccc3)[C@]3(O)C[C@H](OC(=O)[C@H](OC(=O)CCC(=O)O)[C@@H](NC(=O)c4ccccc4)c4ccccc4)C(C)=C1C3(C)C)[C@]1(OC(C)=O)CO[C@@H]1C[C@@H]2O`, the Activity in the data set on MCF7 [1] stood at 50%.

With `CO[C@H]1O[C@H](CO)[C@@H](O)[C@@H](O)[C@H]1OC(=O)CCC(=O)O[C@@H](C(=O)O[C@H]1C[C@@]2(O)[C@@H](OC(=O)c3ccccc3)[C@@H]3[C@]4(OC(C)=O)CO[C@@H]4C[C@H](O)[C@@]3(C)C(=O)[C@H](OC(C)=O)C(=C1C)C2(C)C)[C@@H](NC(=O)c1ccccc1)c1ccccc1`, the IC50 is 114 nM in the data set on NCI-H226; 258 nM in the data set with A498; 7.2 nM in data set [5]; 25.6 nM in the data set with HCT-116; 0.7 nM with MCF7 [6]; 60.3 nM in data set [7]. Besides, the IC50 turned out to be 14.1 nM in the data set on MKN-45, 9.1 nM in [8] and 1580 nM with RPTEC [9]. For the same molecule, in data set [2], the solubility is 350 µg/mL (≈ 310 µM). Moreover, the remaining at 4 h in data set [3] stood at 85%. This molecule gave a half-life in data set [4] of 66 h. Further, the figures for the “Ratio IC50” value in the data set with RPTEC [10] and with RPTEC [11] were 0.0004 and 0.0046, respectively.

As for `CC(=O)O[C@H]1C(=O)[C@@]2(C)[C@H]([C@H](OC(=O)c3ccccc3)[C@]3(O)C[C@H](OC(=O)[C@H](O)[C@@H](NC(=O)c4ccccc4)c4ccccc4)C(C)=C1C3(C)C)[C@]1(OC(C)=O)CO[C@@H]1C[C@@H]2O` [PACLITAXEL], the IC50 came out at 6.8 nM in the data set with NCI-H226; 61 nM in the data set with A498; 0.3 nM in data set [5]; 0.6 nM in the data set on HCT-116; 0.5 nM in the data set with MCF7 [6]; 5.4 nM in data set [7]. The IC50 was 0.5 nM in the data set with MKN-45, 0.5 nM in data set [8] and 0.9 nM with RPTEC [9]. In addition, the solubility in [2] was < 4 µg/mL. In addition, the figures for the “Ratio IC50” value in the data set on RPTEC [10] and in the data set with RPTEC [11] were 0.56 and 0.33, respectively.

The values are drawn from ChEMBL document CHEMBL1146297, “Synthesis of 2'-paclitaxel methyl 2-glucopyranosyl succinate for specific targeted delivery to cancer cells” (Bioorg Med Chem Lett, 2007).
